Laboratory results published in ChEMBL document CHEMBL2150936, “Anticancer activity of small amphipathic β²,²-amino acid derivatives” (Eur J Med Chem, 2012).

What was measured:
HOP-62 = test: Cytotoxicity against human HOP62 cells after 4 hrs by MTT assay; format: functional, cell-based; settings: HOP-62, 4 h
OVCAR-5 = test: Cytotoxicity against human OVCAR5 cells after 4 hrs by MTT assay; format: functional, cell-based; settings: OVCAR-5, 4 h
NCI-H522 = test: Cytotoxicity against human NCI-H522 cells after 4 hrs by MTT assay; format: functional, cell-based; settings: NCI-H522, 4 h
LOX IMVI = test: Cytotoxicity against human LOXIMVI cells after 4 hrs by MTT assay; format: functional, cell-based
TK-10 = test: Cytotoxicity against human TK10 cells after 4 hrs by MTT assay; format: functional, cell-based; settings: TK-10, 4 h
SK-MEL-5 = test: Cytotoxicity against human SK-MEL-5 cells after 4 hrs by MTT assay; format: functional, cell-based; settings: SK-MEL-5, 4 h
Ramos [1] = test: Selectivity index, ratio of EC50 for human MRC5 cells to IC50 for human Ramos cells; format: functional
Outline: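 Ramos cells were seeded at 4 × 10^5 cells/ml in serum-free RPMI-1640, and compounds in RPMI-1640 were added at once. MRC-5 fibroblasts were seeded at 1 × 10^5 cells/ml in MEM with 10% FBS, grown overnight, and the medium was then replaced with compound. Both were incubated 4 h at 37 °C, 5% CO2, then given MTT for 2 h. Formazan was dissolved in acidic isopropanol and read at 590 nm. Survival was expressed relative to the untreated medium control. SI = MRC-5 EC50 / Ramos IC50.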

IGROV-1 = test: Cytotoxicity against human IGROV1 cells after 4 hrs by MTT assay; format: functional, cell-based; settings: IGROV-1, 4 h
ACHN = test: Cytotoxicity against human ACHN cells after 4 hrs by MTT assay; format: functional, cell-based
NCI-H460 = test: Cytotoxicity against human NCI-H460 cells after 4 hrs by MTT assay; format: functional, cell-based; settings: NCI-H460, 4 h
MCF7 = test: Cytotoxicity against human MCF7 cells after 4 hrs by MTT assay; format: functional, cell-based; settings: MCF7, 4 h
UACC-62 = test: Cytotoxicity against human UACC62 cells after 4 hrs by MTT assay; format: functional, cell-based; settings: UACC-62, 4 h
Ramos [2] = test: Cytotoxicity against human Ramos cells after 4 hrs by MTT assay; format: functional, cell-based
Outline: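 Ramos Burkitt's lymphoma cells, kept in suspension in RPMI 1640 with 10% FBS, were seeded at 4 × 10^5 cells/ml in serum-free RPMI 1640. Compounds in RPMI-1640 were added immediately, then 4 h at 37 °C, 5% CO2. MTT was added for a further 2 h, formazan dissolved in acidic isopropanol (0.04 N HCl), and A590 read. Survival was calculated against untreated medium control; 1% Triton X-100 served as positive control.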

NCI-H226 = test: Cytotoxicity against human NCI-H226 cells after 4 hrs by MTT assay; format: functional, cell-based; settings: NCI-H226, 4 h
KM12 = test: Cytotoxicity against human KM12 cells after 4 hrs by MTT assay; format: functional, cell-based; settings: KM12, 4 h
NCI/ADR-RES = test: Cytotoxicity against human NCI/ADR-RES cells after 4 hrs by MTT assay; format: functional, cell-based
U-251 = test: Cytotoxicity against human U251 cells after 4 hrs by MTT assay; format: functional, cell-based; settings: U-251, 4 h
786-0 = test: Cytotoxicity against human 786-0 cells after 4 hrs by MTT assay; format: functional, cell-based; settings: 786-0, 4 h
NCI-H23 = test: Cytotoxicity against human NCI-H23 cells after 4 hrs by MTT assay; format: functional, cell-based; settings: NCI-H23, 4 h
COLO 205 = test: Cytotoxicity against human COLO205 cells after 4 hrs by MTT assay; format: functional, cell-based; settings: COLO 205, 4 h
SR = test: Cytotoxicity against human SR cells after 4 hrs by MTT assay; format: functional, cell-based
DU-145 = test: Cytotoxicity against human DU145 cells after 4 hrs by MTT assay; format: functional, cell-based; settings: DU-145, 4 h
SK-MEL-2 = test: Cytotoxicity against human SK-MEL-2 cells after 4 hrs by MTT assay; format: functional, cell-based; settings: SK-MEL-2, 4 h
HT-29 = test: Cytotoxicity against human HT-29 cells after 4 hrs by MTT assay; format: functional, cell-based; settings: HT-29, 4 h
MDA-MB-468 = test: Cytotoxicity against human MDA-MB-468 cells after 4 hrs by MTT assay; format: functional, cell-based; settings: MDA-MB-468, 4 h
MOLT-4 = test: Cytotoxicity against human MOLT4 cells after 4 hrs by MTT assay; format: functional, cell-based; settings: MOLT-4, 4 h
MDA-MB-231 = test: Cytotoxicity against human MDA-MB-231 cells after 4 hrs by MTT assay; format: functional, cell-based; settings: MDA-MB-231, 4 h
OVCAR-4 = test: Cytotoxicity against human OVCAR4 cells after 4 hrs by MTT assay; format: functional, cell-based; settings: OVCAR-4, 4 h
OVCAR-8 = test: Cytotoxicity against human OVCAR8 cells after 4 hrs by MTT assay; format: functional, cell-based; settings: OVCAR-8, 4 h
SN12C = test: Cytotoxicity against human SN12C cells after 4 hrs by MTT assay; format: functional, cell-based
SK-OV-3 = test: Cytotoxicity against human SKOV3 cells after 4 hrs by MTT assay; format: functional, cell-based; settings: SK-OV-3, 4 h
[3] = read-out: LC50 (the source's name)

NCCNC(=O)C(CN)(Cc1ccc2ccccc2c1)Cc1ccc2ccccc2c1
IC50 (HOP-62): 2.82 µM | TGI (HOP-62): 2.88 µM | CC50 (HOP-62; [3]): 5.62 µM | IC50 (OVCAR-5): 2.95 µM | TGI (OVCAR-5): 3.02 µM | CC50 (OVCAR-5; [3]): 5.75 µM | IC50 (NCI-H522): 3.09 µM | TGI (NCI-H522): 3.24 µM | CC50 (NCI-H522; [3]): 6.46 µM | IC50 (LOX IMVI): 0.62 µM | TGI (LOX IMVI): 1.7 µM | CC50 (LOX IMVI; [3]): 4.37 µM | IC50 (TK-10): 3.09 µM | TGI (TK-10): 3.16 µM | CC50 (TK-10; [3]): 6.03 µM | IC50 (SK-MEL-5): 2.82 µM | TGI (SK-MEL-5): 3.02 µM | CC50 (SK-MEL-5; [3]): 5.62 µM | Selectivity Index (Ramos [1]): 5.4 | IC50 (IGROV-1): 3.16 µM | TGI (IGROV-1): 3.24 µM | CC50 (IGROV-1; [3]): 7.24 µM | IC50 (ACHN): 2.75 µM | TGI (ACHN): 2.88 µM | CC50 (ACHN; [3]): 5.5 µM | IC50 (NCI-H460): 0.33 µM | TGI (NCI-H460): 0.51 µM | CC50 (NCI-H460; [3]): 1.7 µM | IC50 (MCF7): 1.35 µM | TGI (MCF7): 2.24 µM | CC50 (MCF7; [3]): 5.5 µM | IC50 (UACC-62): 3.31 µM | TGI (UACC-62): 3.31 µM | CC50 (UACC-62; [3]): 5.75 µM | IC50 (Ramos [2]): 4.1 µM | IC50 (NCI-H226): 3.31 µM | TGI (NCI-H226): 3.39 µM | CC50 (NCI-H226; [3]): 7.24 µM | IC50 (KM12): 0.74 µM | TGI (KM12): 1.7 µM | CC50 (KM12; [3]): 4.57 µM | IC50 (NCI/ADR-RES): 3.16 µM | TGI (NCI/ADR-RES): 3.31 µM | CC50 (NCI/ADR-RES; [3]): 6.46 µM | IC50 (U-251): 1.48 µM | TGI (U-251): 2.14 µM | CC50 (U-251; [3]): 4.68 µM | IC50 (786-0): 3.16 µM | TGI (786-0): 3.31 µM | CC50 (786-0; [3]): 6.31 µM | IC50 (NCI-H23): 3.09 µM | TGI (NCI-H23): 3.24 µM | CC50 (NCI-H23; [3]): 6.31 µM | IC50 (COLO 205): 0.34 µM | TGI (COLO 205): 0.35 µM | CC50 (COLO 205; [3]): 0.69 µM | IC50 (SR): 0.35 µM | TGI (SR): 0.62 µM | IC50 (DU-145): 2.57 µM | TGI (DU-145): 2.82 µM | CC50 (DU-145; [3]): 5.37 µM | IC50 (SK-MEL-2): 3.63 µM | TGI (SK-MEL-2): 3.63 µM | CC50 (SK-MEL-2; [3]): 6.92 µM | IC50 (HT-29): 0.41 µM | TGI (HT-29): 1.02 µM | CC50 (HT-29; [3]): 4.07 µM | IC50 (MDA-MB-468): 2.75 µM | TGI (MDA-MB-468): 2.95 µM | CC50 (MDA-MB-468; [3]): 6.17 µM | IC50 (MOLT-4): 1.41 µM | TGI (MOLT-4): 2.69 µM | IC50 (MDA-MB-231): 3.02 µM | TGI (MDA-MB-231): 3.09 µM | CC50 (MDA-MB-231; [3]): 6.03 µM | IC50 (OVCAR-4): 2.82 µM | TGI (OVCAR-4): 2.82 µM | CC50 (OVCAR-4; [3]): 5.37 µM | IC50 (OVCAR-8): 3.39 µM | TGI (OVCAR-8): 3.72 µM | CC50 (OVCAR-8; [3]): 7.24 µM | IC50 (SN12C): 3.24 µM | TGI (SN12C): 3.31 µM | CC50 (SN12C; [3]): 6.17 µM | IC50 (SK-OV-3): 3.02 µM | TGI (SK-OV-3): 3.02 µM | CC50 (SK-OV-3; [3]): 5.5 µM
